NR2E3 ag-1 = agonists of human NR2E3 nuclear receptor. Q9Y5X4. CHO-S Gal4-NCOR/VP16-NR2E3 two-hybrid, luciferase. inhibition of corepressor binding, % at 3.98 µM. hit rate 0.35% among 360,000;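 active = inhibition above the mean of all tested compounds plus 3 SD, cut at about 70% in these data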;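 note: 0% = DMSO with NR2E3 transfected cells and 100% = cells lacking NR2E3 construct; higher means lower luciferase signal from less NR2E3 corepressor binding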
PG9 binder = PG9 antibody binding by small molecule | TR-FRET gp120-PG9 antibody binding | inhibition, % at 6.7 µM | hit rate 0.43% among 360,000; in the data active = inhibition above about 8.5%
NR1D1 modulator = modulates human Rev-erb alpha binding to DNA. P20393. Rev-erbα–FITC-DNA binding, fluorescence polarization, 90 min. activity, % at 10 µM. hit rate 0.79% among 370,000. AID 1259318;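 active = activity above about 14%, limit read from the data; passing the limit was not always enough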;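 note: 0% = DMSO wells with 35 nM protein and 100% = DMSO wells with 750 nM protein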
Target sequence (P20393 whole entry, looked up): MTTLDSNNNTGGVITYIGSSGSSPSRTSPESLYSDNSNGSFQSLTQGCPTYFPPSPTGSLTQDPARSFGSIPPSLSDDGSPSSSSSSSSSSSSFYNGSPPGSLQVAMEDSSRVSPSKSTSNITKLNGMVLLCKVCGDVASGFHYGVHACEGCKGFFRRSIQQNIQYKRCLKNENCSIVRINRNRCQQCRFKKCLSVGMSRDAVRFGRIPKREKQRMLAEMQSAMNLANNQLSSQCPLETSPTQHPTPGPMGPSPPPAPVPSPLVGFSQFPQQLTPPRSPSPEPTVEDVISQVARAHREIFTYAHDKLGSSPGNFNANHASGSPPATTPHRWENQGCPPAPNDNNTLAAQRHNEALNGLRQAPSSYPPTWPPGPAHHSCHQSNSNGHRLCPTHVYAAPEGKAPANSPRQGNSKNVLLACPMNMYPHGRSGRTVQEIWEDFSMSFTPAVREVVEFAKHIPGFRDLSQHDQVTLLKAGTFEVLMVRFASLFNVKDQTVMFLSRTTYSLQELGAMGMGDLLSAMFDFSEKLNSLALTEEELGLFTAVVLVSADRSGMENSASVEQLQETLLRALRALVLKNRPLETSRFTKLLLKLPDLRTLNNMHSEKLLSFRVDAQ
NR2E3 ag-2 = agonists of human nuclear receptor NR2E3. Q9Y5X4. GST-NR2E3/biotin-RetCOR TR-FRET, 1536-well. inhibition of corepressor binding, % at 4.78 µM. hit rate 0.12% among 320,000;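 active = percent inhibition above the cutoff of mean plus 3 SD of all tested compounds, set per screening campaign, cut at about 20% in these data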;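 note: 0% = DMSO wells and 100% = biotin wells as full block of FRET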
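Test system: GST-NR2E3 and biotin-RetCOR proteins | Quantity: 1.35 nM GST-tagged NR2E3 final | Medium: Tris pH 7.5 | Also added: 7 nM biotin-RetCOR | Dosing: Compound at 4.8 µM, single dose | Timing: 5 h at 4 °C | Detection: Time-resolved FRET | Read-out basis: Percent inhibition | Benchmarks: Biotin wells as high control, 0.6% DMSO wells as low control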
MT1-MMP act inh = blocks activation of human MT1-MMP. HT1080 RFP-PRO-GFP cells, GFP/RFP ratio fluorescence, overnight; percent of plate control window, DMSO zero. GFP/RFP ratio change, % at 20 µM. hit rate 0.061% among 360,000. AID 651647;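 active = GFP/RFP ratio change of at least 30% with cell ATP level not reduced by more than half and red fluorescence within 50% of control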
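Assay system – RFP-PRO-GFP reporter HT1080 cells · Compound dosing – single dose of 20 µM compound, 1% DMSO final · Incubation – overnight compound exposure at 37 °C · Measure – GFP/RFP fluorescence ratio · Benchmarks – DMSO wells and RFP-L50D-GFP cells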
SKN-1 block = blocks SKN-1 activity in C. elegans | C. elegans VP596 Pgst-4::GFP/RFP ratio, acrylamide-induced, 24 h | inhibition, % at 21.8 µM | hit rate 0.49% among 360,000;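 active = interference check ratio from 0.5 to 1.5 plus GFP to RFP signal ratio inhibition reaching or exceeding a fixed threshold, cut at about 30% in these data, passing the limit was not always enough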
PG9 bind confirm = confirmation of small molecules binding HIV-1 gp120 antibody PG9; hit rate 90% among 1,500; shares compounds with PG9 binder; AID 651571; inhibition, % at 6.7 µM; TR-FRET PG9 antibody binding, biochemical; in the data active = inhibition above about 9%
PGV04 counter = binds control antibody PGV04 in PG9 binder counter-screen. shares compounds with PG9 binder. inhibition, % at 6.7 µM. hit rate 95% among 1,500. TR-FRET PGV04 antibody-gp120 binding, biochemical; in the data active = inhibition above about 9.5%
PG9 bind DR = PG9 antibody binding, dose response | shares compounds with PG9 binder | TR-FRET PG9 antibody-gp120 binding inhibition | IC50, µM | 95 tested, under 10 active; in the data active = IC50 below about 10 µM
PGV04 DR counter = binds control antibody PGV04 in PG9 counter-screen; shares compounds with PG9 binder; TR-FRET binding to control antibody PGV04; IC50, µM; hit rate 20% among 95; AID 651937
PG126 binding DR = PG126 binding, dose response counter-screen. shares compounds with PG9 binder. TR-FRET binding to antibody PG126, counterscreen. IC50, µM. hit rate 20% among 95. AID 651939
Rev-erbA confirm = Rev-erb alpha (human) modulation, hit confirmation. Rev-erb alpha FITC-DNA binding, fluorescence polarization, 90 min. shares compounds with NR1D1 modulator. activation, % at 25 µM. hit rate 61% among 3,000;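 active = activation at or above a set limit, or at least 3 SD above the negative control mean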;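 note: 0% = 35 nM protein with DMSO and 100% = 750 nM protein high control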
RORg counter = RORgamma DNA-binding activity, dose-response counter-screen. IC50, µM. AID 1259320. purified RORgamma protein-FITC-DNA binding, fluorescence polarization. hit rate 8% among 910. shares compounds with NR1D1 modulator;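 active = Compounds whose fitted half-maximal concentration for disrupting protein-DNA binding is below 10 micromolar; the record names Rev-erb in its text, so the target is in doubt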
Numbers without * were called inactive; i = inactive; / = not tested or not shown. An excerpt weighted towards active compounds, which were near 1.9% of everything screened. Cut-off read from the data, not from the text of the source, unless noted: active = IC50 below about 9 µM; inactive = the rest.

SMILES	NR2E3 ag-1	PG9 binder	NR1D1 modulator	NR2E3 ag-2	MT1-MMP act inh	SKN-1 block	PG9 bind confirm	PGV04 counter	Rev-erbA confirm	others
Cc1ccc(-c2nc3ncccc3o2)cc1NC(=O)c1cc2ccccc2o1	-25	8.9*	19*	1	0	0	12*	35*	0
Cc1c(OCC(=O)OC(C)(C)C)ccc2c3c(c(=O)oc12)CCC3	-26	-1	-4	-2	0	5	/	/	/
C#Cc1cccc(Nc2nc(NCCOC)nc3ccsc23)c1	27	2	10	/	0	7	/	/	/
O=C(NCC1CCCO1)c1cc(-c2ccccc2)nc2ccc(Br)cc12 (stereo unspecified)	-19	15*	33*	16	6	1	19*	25*	26*
O=C1Cn2nnc(-c3ccccc3)c2C2c3cc(Br)ccc3CCN12 (stereo unspecified)	/	0	7	/	/	/	/	/	/
CCN(Cc1ccccc1)C(=O)C1CCCN(c2ncccn2)C1 (stereo unspecified)	/	/	1	/	/	/	/	/	/
N#Cc1c(N)nc2c3c(sc(=N)c2c1N)NC(=O)CC3c1c(F)cccc1Cl (stereo unspecified)	-10	17*	58*	2	-7	24	22*	30*	62*	RORg counter=2.9*
COc1ccc(Cc2c(-c3ccco3)nc3ccc(Br)cn23)c(C)c1	-7	-6	-16	/	-4	19	/	/	/
CCN(CCOC(=O)Nc1ccc(Cl)cc1)C(=O)Nc1ccc(Cl)cc1	/	1	9	/	/	/	/	/	/
Cc1cc(C)c2c(N)c(C(=O)Nc3ccccc3Br)sc2n1	-82	9.1*	38*	-10	-4	-7	23*	38*	28*
COc1ccc(-c2c(C#N)c(N)nc(Sc3ccc(Cl)cc3)c2C#N)cc1	-12	31*	83*	6	-3	-1	97*	95*	48*	PG9 bind DR=8.5*;PGV04 DR counter=4.4*;PG126 binding DR=4.9*;RORg counter=>40
Cc1ccc(CNC(=O)CS(=O)(=O)Cc2nc(-c3ccc(C)cc3)oc2C)cc1	3	28*	28*	1	-1	-2	20*	53*	12
NC(=O)c1ccc(NC(=O)CSc2nnc(-c3ccccc3)n2-c2ccccc2)cc1	/	/	-1	/	/	/	/	/	/
CN1CCN(CC(O)COc2ccc(OCC(O)CN3CCN(C)CC3)cc2)CC1 (stereo unspecified)	-6	-2	-5	0	0	-15	/	/	/
c1ccc2nc(-c3ccc(N4CCOCC4)cc3)ccc2c1	-73	39*	90*	10	2	12	45*	42*	64*	PG9 bind DR=>67;PGV04 DR counter=3.7*;PG126 binding DR=4.2*;RORg counter=>40
CCCCCCn1c(SCC(=O)Nc2cc(C)on2)nc2ccccc2c1=O	-1	31*	41*	1	-5	0	23*	32*	18*
C=CCNC(=O)c1ccc(Cn2c(=S)[nH]c3cc4c(cc3c2=O)OCO4)cc1	10	23*	58*	-54	13	13	16*	31*	64*	RORg counter=i
C=CCOc1ccccc1CNc1cccc(F)c1	6	1	7	0	-3	-4	/	/	/
CCOc1ccc2nc(SCC(=O)Nc3cc(C)on3)c(C)cc2c1	-13	28*	58*	1	-2	7	33*	51*	15
COc1ccc(-c2cc(C(F)(F)F)c(C#N)c(SCC(=O)Nc3ccccc3C#N)n2)cc1	/	/	/	0	/	/	/	/	/
CCOc1ccc(C(=O)OCC(=O)Nc2cc(C)on2)cc1OCC	24	22*	58*	3	1	-6	4	16*	31*
O=C(CCN1C(=O)/C(=C\c2cccs2)SC1=S)Nc1ccc(C(=O)O)cc1	-10	-2	2	1	-10	13	/	/	/
Cc1cc(C)c(C#N)c(SCCS(=O)(=O)Cc2ccc(Cl)cc2)n1	4	11*	36*	-3	1	4	22*	31*	18*
COC(=O)[C@]12C[C@H](CC(=O)NCCc3ccccc3OC)C(=O)N(Cc3ccccc3)C1=C[C@H](COCc1ccccc1)O[C@@H]2C	/	/	-1	/	/	/	/	/	/
N#Cc1nnn2c1nc(N)c1c(F)cccc12	13	3	4	0	7	-12	/	/	/
SMILES	NR2E3 ag-1	PG9 binder	NR1D1 modulator	NR2E3 ag-2	MT1-MMP act inh	SKN-1 block	PG9 bind confirm	PGV04 counter	Rev-erbA confirm	others
COC(=O)c1cc2c(c3c4cc(C)ccc4n(S(=O)(=O)c4cccc(C)c4)c13)C(=O)N(Cc1ccc(C(F)(F)F)cc1)C2	/	1	9	/	/	/	/	/	/
NC[C@H]1O[C@H](O[C@@H]2[C@H](O)[C@@H](O[C@H]3O[C@H](CO)[C@@H](O)[C@H](N)[C@H]3O)[C@H](N)C[C@@H]2N)[C@H](O)[C@@H](O)[C@@H]1O	/	/	0	/	/	/	/	/	/
COC(=O)C12C=C3CC(c4ccc(C(F)(F)F)cc4)=C3C(=O)N1Cc1[nH]c3ccccc3c1C2 (stereo unspecified)	/	/	1	/	/	/	/	/	/
O=C(COc1ccc2ccccc2c1Br)NNC(=O)Nc1ccccc1	-9	37*	281*	-61	6	-3	41*	48*	381*	RORg counter=4*
COC(=O)[C@H](Cc1ccccc1)N1C[C@@H](N2CCC[C@H]2C)CS1(=O)=O	/	-1	6	/	/	/	/	/	/
COC(=O)Cn1c(=NC(=O)c2ccc(OC)cc2)sc2cc(OC)ccc21	-9	64*	34*	1	2	4	49*	60*	-3
O=C(CSc1ncnc2c1oc1ccccc12)NCc1ccc(F)cc1	-23	51*	395*	3	2	-7	25*	74*	434*	RORg counter=i
COc1ccc(C(C(=O)NC2CCCC2)N(C(=O)c2snc(-c3ccc(F)cc3)c2N)c2ccc(OC)cc2)cc1 (stereo unspecified)	-15	6	8	11	-10	-1	/	/	/
COc1ccc2cc(C#N)c(SCC(=O)NNC(=O)Cc3ccccc3)nc2c1	-12	27*	38*	1	-7	3	24*	52*	12
C=CCNC(=S)N(C)[C@H]1C[C@H]2c3cc(-c4ccccc4C)ccc3CCN2C[C@H]1[C@H](C)O	/	-3	-4	/	/	/	/	/	/
